Measurements of several laboratories.
Compare with care: the assays were run in different laboratories.
Target: Serine/threonine-protein kinase Sgk1 (SGK1, Homo sapiens, UniProt O00141)
Residues used in one study (O00141 1-431): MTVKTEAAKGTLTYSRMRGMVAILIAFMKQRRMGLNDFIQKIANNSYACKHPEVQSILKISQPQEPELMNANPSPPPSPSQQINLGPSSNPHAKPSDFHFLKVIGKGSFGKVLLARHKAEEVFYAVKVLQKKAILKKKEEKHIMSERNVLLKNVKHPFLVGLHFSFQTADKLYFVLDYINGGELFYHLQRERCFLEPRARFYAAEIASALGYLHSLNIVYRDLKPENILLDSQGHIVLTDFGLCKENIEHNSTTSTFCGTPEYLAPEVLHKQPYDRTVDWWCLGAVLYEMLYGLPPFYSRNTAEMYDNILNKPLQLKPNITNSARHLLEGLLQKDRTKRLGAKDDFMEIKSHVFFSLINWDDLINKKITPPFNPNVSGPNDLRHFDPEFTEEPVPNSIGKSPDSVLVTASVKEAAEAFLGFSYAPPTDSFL

CN(C)C(=O)Cn1cc(-c2nc([C@@](C)(c3ccc(-c4cnc(N)nc4)cc3)C3CC3)no2)cn1  remaining binding (cell-free assay; competition with immobilised ligand; 1 µM): 91%
COc1cnc(Nc2cccc(S(N)(=O)=O)c2)nc1N1CCN(c2ccccc2)C(=O)C1  remaining binding (binding; competition with immobilised ligand; 1 µM): 94%
CC1=C(C#N)[C@@H](c2ccc3[nH]nc(C)c3c2)C(C#N)=C(c2ccc(Cl)cc2)N1  remaining binding (cell-free assay; competition with immobilised ligand; 1 µM): 100%
N[C@H]1CCN(c2nccc(-c3cnn4ncccc34)n2)C1  remaining binding (binding; 1 µM): 91%
CCN1CCN(Cc2ccc(C(=O)Nc3ccc(C)c(Oc4ccc5c(c4)CC(=O)N5)c3)cc2C(F)(F)F)CC1  remaining binding (binding; competition with immobilised ligand; 1 µM): 79%
FC(F)(F)Oc1cccc(-c2cnc3ccc(-c4ccncc4)nn23)c1  remaining binding (binding; competition with immobilised ligand; 5 µM): 75%
CN(C)c1nccc(-c2cnn3ncccc23)n1  remaining binding (binding; 1 µM): 69%
CS(=O)(=O)c1cc(C2(NC(=O)c3cncc4c3cnn4-c3ccc(F)cc3)CC2)ccn1  remaining binding (cell-free assay; competition with immobilised ligand; 1 µM): 97%
C[C@H]1CCN(c2nccc(-c3cnn4ncccc34)n2)C1  remaining binding (binding; 1 µM): 68%
Cc1nc(Cc2cccc(C(F)(F)F)c2)sc1-c1ccc(C(N)=O)nc1  remaining binding (cell-free assay; competition with immobilised ligand; 1 µM): 100%
C[C@@H](c1ccc(-n2cnc3c(N)ncnc32)cc1)N1CCc2nn(C)c(Cc3ccccc3)c2C1=O  remaining binding (binding; competition with immobilised ligand; 0.1 µM): 61%
C=CC(=O)N1CCC(C(=O)NCC(=O)N2CCN(c3nc(-c4cnc(N)nc4C(F)F)nc(N4CCOCC4)n3)CC2)CC1  remaining binding (binding; competition with immobilised ligand; 1 µM): 85%
CN(C)c1nccc(-c2cnc3ncccn23)n1  remaining binding (binding; 1 µM): 79%
Cc1cnc(Nc2ccc(C(=O)N3CCC(N4CCCC4)CC3)cc2)nc1-c1cc2ccccc2s1  remaining binding (binding; competition with immobilised ligand; 1 µM): 0.2%
CC(=O)Nc1c(C(C)=O)c(=O)n(C)c2nc(-c3ccc(Cl)cc3Cl)c(-c3ccc(Cl)cc3)cc12  remaining binding (cell-free assay; competition with immobilised ligand; 1 µM): 100%
O=C(c1ccc(Nc2ncc(Cl)c(-c3ccc(Cl)s3)n2)cc1)N1CCC(N2CCCC2)CC1  remaining binding (binding; competition with immobilised ligand; 1 µM): 0.1%
O=C(NCC1CCOCC1)c1n[nH]cc1NC(=O)c1c(F)cccc1F  remaining binding (binding; competition with immobilised ligand; 1 µM): 89%
Cc1cnn2ncc(-c3ccnc(N(C)C)n3)c2c1  remaining binding (binding; 1 µM): 73%
CN(C)CC#Cc1ccc(OCCCc2sc(N3CCc4cccc(C(=O)Nc5nc6ccccc6s5)c4C3)nc2C(=O)O)c(F)c1  remaining binding (cell-free assay; competition with immobilised ligand; 1 µM): 100%
CN(CCCC(F)(F)F)c1nccc(-c2cnn3ncccc23)n1  remaining binding (binding; 1 µM): 85%
O=C(N[C@H]1CCCCC/C=C\C2C[C@@]2(C(=O)O)NC(=O)[C@@H]2C[C@@H](Oc3ccncc3)CN2C1=O)OC1CCCC1 (stereo partly shown)  remaining binding (binding; competition with immobilised ligand; 1 µM): 100%
O=C(NCCCN1CCOCC1)c1ccc(Nc2nccc(-c3cc4ccccc4s3)n2)cc1  remaining binding (binding; competition with immobilised ligand; 1 µM): 8%
